Assay results as given in ChEMBL document CHEMBL3792321, “Potentiation of Francisella Resistance to Conventional Antibiotics through Small Molecule Adjuvants” (Medchemcomm, 2016).
Values after ≈ are worked out from the molar mass of the structure shown. Active and inactive are the calls of the source. The rule behind the calls is not given here.

Columns and labels:
[1] = microbe, parasite or virus in culture; type: functional; conditions: Francisella philomiragia, ATCC 25015, 48 h
[2] = Potentiation of gentamicin-induced antibacterial activity against Francisella philomiragia ATCC 25015 assessed as MIC of gentamicin at 50 uM after 48 hrs (reference value: 0.5 ug/ml); type: functional; conditions: ATCC 25015, 48 h
Outline: (§1)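 Inocula were 5 × 10^5 CFU/mL in CAMHB with 2% IsoVitaleX (F. philomiragia) or TSB-C (F. novicida). Adjuvant from a 100 mM DMSO stock was held at one fixed concentration; the control had no adjuvant. Antibiotic started at 2–2,048 µg/mL in twofold serial dilutions. Incubation was stationary at 37°C for 48 h. Antibiotic MIC was the lowest concentration with no growth, compared with and without adjuvant.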

[3] = system: Francisella tularensis subsp. novicida U112; test: Potentiation of azithromycin-induced antibacterial activity against Francisella novicida U112 assessed as reduction of azithromycin MIC at 50 uM after 48 hrs relative to control; type: functional
Outline: as §1

[4] = Potentiation of azithromycin-induced antibacterial activity against Francisella philomiragia ATCC 25015 assessed as reduction of azithromycin MIC at 50 uM after 48 hrs relative to control; type: functional
Outline: as §1

[5] = Potentiation of azithromycin-induced antibacterial activity against Francisella novicida U112 assessed as MIC of azithromycin at 50 uM after 48 hrs (reference value: 2 ug/ml); type: functional, Francisella tularensis subsp. novicida U112; conditions: Francisella tularensis
Outline: as §1

[6] = Potentiation of streptomycin-induced antibacterial activity against Francisella philomiragia ATCC 25015 assessed as MIC of streptomycin at 50 uM after 48 hrs (reference value: 4 ug/ml); type: functional; conditions: ATCC 25015, 48 h
Outline: as §1

[7] = Potentiation of gentamicin-induced antibacterial activity against Francisella novicida U112 assessed as MIC of gentamicin at 50 uM after 48 hrs (reference value: 1 ug/ml); type: functional, Francisella tularensis subsp. novicida U112; conditions: Francisella tularensis
Outline: as §1

[8] = microbe, parasite or virus in culture; type: functional, Francisella tularensis subsp. novicida U112; conditions: Francisella tularensis, 48 h
[9] = Potentiation of azithromycin-induced antibacterial activity against Francisella philomiragia ATCC 25015 assessed as MIC of azithromycin at 50 uM after 48 hrs (reference value: 4 ug/ml); type: functional; conditions: ATCC 25015, 48 h
Outline: as §1

[10] = Effect on growth of Francisella novicida U112 after 48 hrs; conditions: francisella tularensis subsp. novicida u112, 48 h
Outline: (§2)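 Cultures grown 24 h were diluted to 5 × 10^5 CFU/mL in CAMHB with 2% IsoVitaleX (F. philomiragia) or TSB-C (F. novicida). Compound came from a 100 mM DMSO stock, starting at 200 µM, in twofold serial dilutions over 12 wells. Plates were incubated stationary at 37°C for 48 h. MIC was the lowest concentration with no bacterial growth.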

[11] = Effect on growth of Francisella philomiragia ATCC 25015 after 48 hrs
Outline: as §2

[12] = Potentiation of colistin-induced antibacterial activity against Francisella philomiragia ATCC 25015 assessed as MIC of colistin at 50 uM after 48 hrs (reference value: 256 ug/ml); type: functional; conditions: ATCC 25015, 48 h
Outline: as §1

[13] = Potentiation of FR900098-induced antibacterial activity against Francisella philomiragia ATCC 25015 assessed as reduction of FR900098 MIC at 50 uM after 48 hrs relative to control; type: functional
Outline: as §1

[14] = Potentiation of streptomycin-induced antibacterial activity against Francisella philomiragia ATCC 25015 assessed as reduction of streptomycin MIC at 50 uM after 48 hrs relative to control; type: functional
Outline: as §1

[15] = Potentiation of gentamicin-induced antibacterial activity against Francisella philomiragia ATCC 25015 assessed as reduction of gentamicin MIC at 50 uM after 48 hrs relative to control; type: functional
Outline: as §1

[16] = Potentiation of colistin-induced antibacterial activity against Francisella philomiragia ATCC 25015 assessed as reduction of colistin MIC at 50 uM after 48 hrs relative to control; type: functional
Outline: as §1

[17] = Potentiation of colistin-induced antibacterial activity against Francisella novicida U112 assessed as reduction of colistin MIC at 50 uM after 48 hrs relative to control; type: functional, Francisella tularensis subsp. novicida U112
Outline: as §1

[18] = Potentiation of colistin-induced antibacterial activity against Francisella novicida U112 assessed as reduction of colistin MIC at 100 uM after 48 hrs; type: functional, Francisella tularensis subsp. novicida U112
Outline: as §1

[19] = Effect on growth of Francisella philomiragia ATCC 25015 at 50 uM after 16 hrs by time kill assay
Outline: (§3)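 F. philomiragia from 24 h CAMHB/2% IsoVitaleX cultures was inoculated to 5 × 10^5 CFU/mL, with compound or as an untreated control. Tubes were shaken at 37°C. Samples taken at 8, 12, 16, 20 and 24 h were serially diluted and plated on cysteine heart agar with 5% rabbit blood. Plates were incubated at 37°C for 24–36 h, and CFU were counted.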

[20] = Effect on growth of Francisella philomiragia ATCC 25015 assessed as growth delay at 50 uM after 8 to 12 hrs by time kill assay
Outline: as §3

Row | SMILES | MIC [1] | MIC [2] | Activity [3] | fold change (FC) [4] | MIC [5] | MIC [6] | MIC [7] | MIC [8] | MIC [9] | MIC [10] | MIC [11] | MIC [12] | fold change (FC) [13] | fold change (FC) [14] | fold change (FC) [15] | fold change (FC) [16] | fold change (FC) [17] | fold change (FC) [18] | Activity [19] | Activity [20]
1 | CCSC(=O)N1CCc2ccccc21 | 1020 µg/mL (≈ 4.94 mM) | 0.5 µg/mL | Active | 8 | 0.125 µg/mL | 4 µg/mL | 4 µg/mL | 1020 µg/mL (≈ 4.94 mM) | 0.5 µg/mL | > 200 µg/mL | > 200 µM | 256 µg/mL |  |  |  |  |  |  |  | 
2 | CCCCCc1ccc(C2=NCCO2)cc1 | < 64 µg/mL | 1 µg/mL |  |  |  | 8 µg/mL |  |  | 2 µg/mL |  | 200 µM (≈ 43.5 µg/mL) | 512 µg/mL | 16 |  |  |  |  |  |  | 
3 | Cc1cc2nc(N)[nH]c2cc1C | 1020 µg/mL (≈ 6.35 mM) | 0.125 µg/mL |  |  | 2 µg/mL | 1 µg/mL | 1 µg/mL | 1020 µg/mL (≈ 6.35 mM) | 4 µg/mL | > 200 µg/mL | > 200 µM | 32 µg/mL |  | 4 | 4 |  |  |  |  | 
4 | CCCCc1ccc(C(=O)NCCCc2c[nH]c3ccccc23)cc1 |  | 0.25 µg/mL |  |  |  | 4 µg/mL |  |  | 2 µg/mL |  | > 200 µM | 64 µg/mL |  |  |  | 4 |  |  |  | 
5 | CCCCc1ccc(C(=O)NCCc2c[nH]c3ccccc23)cc1 | 1020 µg/mL (≈ 3.2 mM) | 0.25 µg/mL |  |  | 1 µg/mL | 4 µg/mL | 4 µg/mL | 512 µg/mL (≈ 1.6 mM) | 0.5 µg/mL | > 200 µg/mL | > 200 µM | 8 µg/mL |  |  |  |  | 2 | 16 | Non-toxic | Toxic
